Columns and labels:
[1] = target: T1, Inhibitor of nuclear factor kappa-B kinase subunit beta (Homo sapiens, UniProt O14920); assay: Inhibition of IKKbeta in human U2OS cells assessed as TNFalpha induced IkBalpha degradation at 100 uM preincubated for 1 hr followed by TNFalpha stimulation for 30 mins by Western blot analysis; assay type: cell-based; conditions: 0.5 h
T1 sequence (O14920 whole entry): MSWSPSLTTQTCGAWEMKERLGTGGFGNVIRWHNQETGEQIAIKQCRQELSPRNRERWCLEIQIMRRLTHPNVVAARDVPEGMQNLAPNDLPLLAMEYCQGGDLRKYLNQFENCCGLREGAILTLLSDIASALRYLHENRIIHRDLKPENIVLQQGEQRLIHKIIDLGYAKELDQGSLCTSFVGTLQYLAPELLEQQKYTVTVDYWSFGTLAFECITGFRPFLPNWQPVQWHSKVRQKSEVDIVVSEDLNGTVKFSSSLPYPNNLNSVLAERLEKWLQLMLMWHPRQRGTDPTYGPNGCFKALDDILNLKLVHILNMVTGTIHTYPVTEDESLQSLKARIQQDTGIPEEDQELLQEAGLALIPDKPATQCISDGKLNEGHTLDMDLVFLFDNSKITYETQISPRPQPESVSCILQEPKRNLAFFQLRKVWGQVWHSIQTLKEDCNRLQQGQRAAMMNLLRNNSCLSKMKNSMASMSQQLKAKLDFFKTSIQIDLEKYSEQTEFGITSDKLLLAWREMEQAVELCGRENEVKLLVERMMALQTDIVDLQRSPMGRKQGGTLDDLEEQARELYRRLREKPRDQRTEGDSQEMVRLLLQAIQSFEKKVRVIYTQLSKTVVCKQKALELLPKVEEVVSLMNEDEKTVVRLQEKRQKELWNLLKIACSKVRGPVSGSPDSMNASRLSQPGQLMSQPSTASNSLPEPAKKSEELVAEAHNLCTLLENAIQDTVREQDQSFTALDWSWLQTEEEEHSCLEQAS
Summary of the method: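 U2OS cells were grown in McCoy's 5A medium at 37 °C under 5% CO2 and made quiescent by 24 h serum deprivation. They were then pretreated with compound before agonist stimulation in serum-free medium. Phospho-p100, IκBα levels and phospho-p65 (Ser536) were assessed by Western blot.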

[2] = target: T2, Inhibitor of nuclear factor kappa-B kinase subunit alpha (Mus musculus) (UniProt Q60680); assay: Inhibition of IKKalpha in IKKbeta knockout mouse embryonic fibroblast cells harboring Adv.NF-kB.luc assessed as IL-1beta induced NF-kB transcriptional activation at 100 uM pretreated for 1 hr followed by IL-1beta stimulation for 6 hrs by luciferase reporter gene assay relative to control; set-up: scale not given: the % may be the effect or the level left
T2 sequence (whole entry): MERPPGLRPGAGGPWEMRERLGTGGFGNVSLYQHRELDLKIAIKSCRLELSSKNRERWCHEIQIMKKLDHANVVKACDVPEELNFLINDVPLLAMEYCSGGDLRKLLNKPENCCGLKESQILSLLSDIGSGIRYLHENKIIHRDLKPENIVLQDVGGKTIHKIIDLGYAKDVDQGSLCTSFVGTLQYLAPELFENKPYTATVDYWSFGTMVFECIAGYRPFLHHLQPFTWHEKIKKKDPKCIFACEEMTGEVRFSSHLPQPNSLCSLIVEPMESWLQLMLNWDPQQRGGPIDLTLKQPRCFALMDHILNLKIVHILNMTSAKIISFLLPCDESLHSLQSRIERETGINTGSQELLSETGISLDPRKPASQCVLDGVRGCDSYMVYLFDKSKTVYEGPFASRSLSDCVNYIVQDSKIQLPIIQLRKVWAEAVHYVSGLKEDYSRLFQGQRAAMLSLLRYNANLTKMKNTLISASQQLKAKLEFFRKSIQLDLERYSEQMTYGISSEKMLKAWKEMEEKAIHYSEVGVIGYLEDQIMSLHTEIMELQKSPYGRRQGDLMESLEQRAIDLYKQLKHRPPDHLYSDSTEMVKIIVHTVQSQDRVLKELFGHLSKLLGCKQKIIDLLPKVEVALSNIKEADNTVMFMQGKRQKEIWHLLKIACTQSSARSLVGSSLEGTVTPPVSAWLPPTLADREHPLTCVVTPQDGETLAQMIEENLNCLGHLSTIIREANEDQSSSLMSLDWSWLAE
Summary of the method: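 IKKβ knockout MEFs infected with Adv.NF-kB.luc (up to 300 pfu/cell, 24 h, 10% DMEM), replated and serum-starved 24 h. Pretreated 1 h with compound, then IL-1β (10 ng/mL) for 6 h. Lysis buffer contained 0.2 mM luciferin, and luminescence was read as RLU. Results are expressed as % of IL-1β + DMSO stimulation.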

[3] = target: T3, Inhibitor of nuclear factor kappa-B kinase subunit alpha (Homo sapiens, UniProt O15111); assay: Inhibition of recombinant human N-terminal GST-tagged IKKalpha (1 to 745 residues) expressed in baculovirus expression system using biotinylated IkBalpha as substrate after 60 mins by DELFIA
T3 sequence (O15111 whole entry): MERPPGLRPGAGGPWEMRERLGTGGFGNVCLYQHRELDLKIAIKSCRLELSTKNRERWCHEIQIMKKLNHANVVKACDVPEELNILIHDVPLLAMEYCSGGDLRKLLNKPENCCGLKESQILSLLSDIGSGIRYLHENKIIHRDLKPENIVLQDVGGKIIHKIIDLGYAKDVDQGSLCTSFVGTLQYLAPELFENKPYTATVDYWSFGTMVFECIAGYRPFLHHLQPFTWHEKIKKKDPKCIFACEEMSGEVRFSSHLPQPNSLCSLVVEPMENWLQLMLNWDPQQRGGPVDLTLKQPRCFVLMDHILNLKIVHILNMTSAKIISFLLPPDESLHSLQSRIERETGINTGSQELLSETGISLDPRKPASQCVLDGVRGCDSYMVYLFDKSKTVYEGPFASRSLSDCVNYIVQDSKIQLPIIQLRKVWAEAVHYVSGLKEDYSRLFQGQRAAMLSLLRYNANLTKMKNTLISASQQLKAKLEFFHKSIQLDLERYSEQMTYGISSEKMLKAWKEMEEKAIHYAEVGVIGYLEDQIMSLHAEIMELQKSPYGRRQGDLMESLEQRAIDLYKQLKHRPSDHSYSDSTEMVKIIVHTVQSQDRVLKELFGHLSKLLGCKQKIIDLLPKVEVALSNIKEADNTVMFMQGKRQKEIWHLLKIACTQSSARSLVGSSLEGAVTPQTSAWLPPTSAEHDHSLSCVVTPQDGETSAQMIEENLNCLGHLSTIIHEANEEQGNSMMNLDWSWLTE

[4] = target: Serine/threonine-protein kinase Chk2 (Homo sapiens) (UniProt O96017); assay: Inhibition of N-terminal GST and C-terminal His6 tagged recombinant human CHK2 expressed in Escherichia coli cells at 10 uM relative to control
Summary of the method: (§1)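 Outsourced commercial kinase panel run at a single concentration, with duplicate assay points.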

[5] = target: Calcium/calmodulin-dependent protein kinase type 1 (Homo sapiens) (UniProt Q14012); assay: Inhibition of N-terminal GST tagged recombinant human CaMK1 (2 end residues) expressed in Escherichia coli cells at 10 uM relative to control; summary of the method: as §1
Sequence of Calcium/calmodulin-dependent protein kinase type 1 (Homo sapiens) (Q14012 whole entry, looked up): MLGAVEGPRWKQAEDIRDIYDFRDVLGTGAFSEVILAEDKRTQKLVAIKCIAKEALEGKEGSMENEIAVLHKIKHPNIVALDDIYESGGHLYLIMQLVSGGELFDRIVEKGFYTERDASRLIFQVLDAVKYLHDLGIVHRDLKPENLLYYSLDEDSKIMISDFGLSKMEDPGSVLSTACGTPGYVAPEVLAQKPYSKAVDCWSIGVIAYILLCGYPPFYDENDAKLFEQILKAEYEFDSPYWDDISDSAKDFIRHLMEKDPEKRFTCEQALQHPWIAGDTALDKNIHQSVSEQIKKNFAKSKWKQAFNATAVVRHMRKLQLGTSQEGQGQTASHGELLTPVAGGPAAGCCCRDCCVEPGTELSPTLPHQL

Sequence of Serine/threonine-protein kinase Chk2 (Homo sapiens) (O96017 whole entry): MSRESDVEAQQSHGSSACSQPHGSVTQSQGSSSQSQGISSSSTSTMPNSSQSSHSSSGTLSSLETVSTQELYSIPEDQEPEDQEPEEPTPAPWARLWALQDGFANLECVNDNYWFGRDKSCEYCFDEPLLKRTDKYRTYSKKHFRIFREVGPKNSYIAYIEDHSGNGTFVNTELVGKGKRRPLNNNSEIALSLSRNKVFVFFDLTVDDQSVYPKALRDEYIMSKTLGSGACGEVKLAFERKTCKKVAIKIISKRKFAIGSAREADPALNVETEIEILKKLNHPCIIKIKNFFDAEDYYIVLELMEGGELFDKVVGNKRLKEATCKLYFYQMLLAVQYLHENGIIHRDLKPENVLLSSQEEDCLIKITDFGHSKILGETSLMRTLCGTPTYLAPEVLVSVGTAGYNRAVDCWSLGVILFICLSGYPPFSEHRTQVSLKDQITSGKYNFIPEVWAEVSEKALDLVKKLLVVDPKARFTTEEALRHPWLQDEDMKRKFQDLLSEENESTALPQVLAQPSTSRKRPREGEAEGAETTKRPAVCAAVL

With N#Cc1c[nH]c2nc(N)nc(-c3ccc(S(N)(=O)=O)cc3)c12 the “inhibition (INH)” value [1] was “Active”, the Activity [2] was -40.9% and the Ki [3] was 80 nM. For the same compound, the inhibition [4] was greater than 80% and the inhibition [5] was greater than 80%.

Source: ChEMBL document CHEMBL4038327, “Inhibitory Kappa B Kinase α (IKKα) Inhibitors That Recapitulate Their Selectivity in Cells against Isoform-Related Biomarkers” (J Med Chem, 2017)
